What was measured:
HEK-293T = test: Cytotoxicity against HEK293T cells incubated for 48 hrs by absorbance based assay; format: toxicity, cell-based; settings: human, hek-293t, 48 h
Protease [1] = molecular target: Protease (Human immunodeficiency virus 1, UniProt Q9YQ12, I84V); test: Binding affinity to drug-resistant HIV-1 protease I84V mutant expressed in Escherichia coli TAP-106 cells assessed as inhibition constant using a EDANS/DABCYL FRET-peptide substrate preincubated for 1 hr followed by substrate addition measured after 1 hr by fluorogenic assay
Chain of Protease (Human immunodeficiency virus 1, UniProt Q9YQ12, I84V) (Q9YQ12 entry or part of it I84V): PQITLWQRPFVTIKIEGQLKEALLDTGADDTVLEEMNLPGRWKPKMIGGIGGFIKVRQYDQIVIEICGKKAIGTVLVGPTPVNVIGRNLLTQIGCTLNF

[2] = tested on: Human immunodeficiency virus 1; test: Antiviral activity against wild-type HIV-1 NL4-3 infected in human TZM-bl cells using virus particles harvested from 18 hrs drug-treated HEK293T cells harboring viral transfection assessed as reduction in viral infection measured after 48 hrs in TZM-bl cells by luciferase based assay; format: functional, organism-based; settings: Human immunodeficiency virus 1, NL4-3, TZM-bl
TZM = test: Cytotoxicity against human TZM-bl cells incubated for 48 hrs by absorbance based assay; format: toxicity, cell-based
Protease [3] = molecular target: Protease (Human immunodeficiency virus 1, UniProt Q9YQ12, A71V/I50V); test: Binding affinity to drug-resistant HIV-1 protease I50V/A71V mutant expressed in Escherichia coli TAP-106 cells assessed as inhibition constant using a EDANS/DABCYL FRET-peptide substrate preincubated for 1 hr followed by substrate addition measured after 1 hr by fluorogenic assay
Chain of Protease (Human immunodeficiency virus 1, UniProt Q9YQ12, A71V/I50V) (Q9YQ12 entry or part of it A71V/I50V): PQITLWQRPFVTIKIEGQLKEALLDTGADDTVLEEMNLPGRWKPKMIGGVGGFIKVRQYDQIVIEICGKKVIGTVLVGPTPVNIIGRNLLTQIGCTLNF

in vitro = settings: human
[4] = Binding affinity to drug-resistant HIV-1 protease I13V/G16E/V32I/L33F/K45I/M46I/V82F/I84V mutant expressed in Escherichia coli TAP-106 cells assessed as inhibition constant using a EDANS/DABCYL FRET-peptide substrate preincubated for 1 hr followed by substrate addition measured after 1 hr by fluorogenic assay; parameters: species or system Human immunodeficiency virus 1
[5] = Binding affinity to drug-resistant HIV-1 protease I13V/G16E/V32I/L33F/K45I/M46I/V82F/I84V/A71V/L76V mutant expressed in Escherichia coli TAP-106 cells assessed as inhibition constant using a EDANS/DABCYL FRET-peptide substrate preincubated for 1 hr followed by substrate addition measured after 1 hr by fluorogenic assay; parameters: species or system Human immunodeficiency virus 1
[6] = Binding affinity to drug-resistant HIV-1 protease I13V/G16E/V32I/L33F/K45I/M46I/V82F/I84V/A71V/L76V/I54L mutant expressed in Escherichia coli TAP-106 cells assessed as inhibition constant using a EDANS/DABCYL FRET-peptide substrate preincubated for 1 hr followed by substrate addition measured after 1 hr by fluorogenic assay; parameters: species or system Human immunodeficiency virus 1
[7] = tested on: Human immunodeficiency virus 1; test: Antiviral activity against wild-type HIV-1 NL4-3 infected in human TZM-bl cells using virus particles harvested from 24 hrs drug-treated human CEM cells infected with virus assessed as reduction in viral infection measured after 48 hrs in TZM-bl cells by Firefly luciferase based assay; format: functional, organism-based; settings: Human immunodeficiency virus 1, NL4-3, TZM-bl
In short: (§1)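 Virus stocks grown by infecting 3 × 10^6 CEM cells with virus at 37 °C for 2–3 h, then RPMI with medium changes every 48 h until CPE. Infected CEM cells plated onto five-fold serial inhibitor dilutions in RPMI (top 100 μM).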

[8] = tested on: Human immunodeficiency virus 1; test: Antiviral activity against drug-resistant HIV-1 harboring RT mutation/protease I13V/G16E/V32I/L33F/K45I/M46I/A71V/L76V/V82F/I84V mutant infected in human TZM-bl cells using virus particles harvested from 24 hrs drug-treated human CEM cells infected with virus assessed as reduction in viral infection measured after 48 hrs in TZM-bl cells by Firefly luciferase based assay; format: functional, organism-based; settings: Human immunodeficiency virus 1, TZM-bl; in short: as §1
[9] = tested on: Human immunodeficiency virus 1; test: Antiviral activity against drug-resistant HIV-1 harboring protease L10F/I15V/M46I/I47V/I50V/F53L/A71V/V82I/I84V/L89T mutant infected in human TZM-bl cells using virus particles harvested from 24 hrs drug-treated human CEM cells infected with virus assessed as reduction in viral infection measured after 48 hrs in TZM-bl cells by Firefly luciferase based assay; format: functional, organism-based; settings: Human immunodeficiency virus 1, TZM-bl; in short: as §1
[10] = tested on: Human immunodeficiency virus 1; test: Antiviral activity against DRV-resistant HIV-1 infected in human TZM-bl cells using virus particles harvested from 24 hrs drug-treated human CEM cells infected with virus assessed as reduction in viral infection measured after 48 hrs in TZM-bl cells by Firefly luciferase based assay; format: functional, organism-based; settings: Human immunodeficiency virus 1, TZM-bl; in short: as §1
[11] = tested on: Human immunodeficiency virus 1; test: Antiviral activity against drug-resistant HIV-1 harboring protease L10F/I13V/L33F/K45R/M46I/I47V/I50V/F53L/I54L/I66F/A71V/T74A/L76S/V82I mutant infected in human TZM-bl cells using virus particles harvested from 24 hrs drug-treated human CEM cells infected with virus assessed as reduction in viral infection measured after 48 hrs in TZM-bl cells by Firefly luciferase based assay; format: functional, organism-based; settings: Human immunodeficiency virus 1, TZM-bl; in short: as §1
[12] = tested on: Human immunodeficiency virus 1; test: Antiviral activity against drug-resistant HIV-1 harboring protease L10I/V11I/I13V/K14R/A22V/E35D/M36I/N37D/G48M/F53L/I54V/I62V/L63P/A71V/T74S/V82A/I84V/T91S/Q92K mutant infected in human TZM-bl cells using virus particles harvested from 24 hrs drug-treated human CEM cells infected with virus assessed as reduction in viral infection measured after 48 hrs in TZM-bl cells by Firefly luciferase based …; format: functional, organism-based; settings: Human immunodeficiency virus 1, TZM-bl
[13] = tested on: Human immunodeficiency virus 1; test: Antiviral activity against drug-resistant HIV-1 harboring protease L10F/V11I/I13V/V32I/L33F/K43T/M46L/I54L/A71V/V82I/I84V/L89M/T91S/Q92R mutant infected in human TZM-bl cells using virus particles harvested from 24 hrs drug-treated human CEM cells infected with virus assessed as reduction in viral infection measured after 48 hrs in TZM-bl cells by Firefly luciferase based assay; format: functional, organism-based; settings: Human immunodeficiency virus 1, TZM-bl; in short: as §1
[14] = tested on: Human immunodeficiency virus 1; test: Antiviral activity against drug-resistant HIV-1 harboring Gag mutation/protease I13V/G16E/V32I/L33F/K45I/M46I/A71V/L76V/V82F/I84V mutant infected in human TZM-bl cells using virus particles harvested from 24 hrs drug-treated human CEM cells infected with virus assessed as reduction in viral infection measured after 48 hrs in TZM-bl cells by Firefly luciferase based assay; format: functional, organism-based; settings: Human immunodeficiency virus 1, TZM-bl; in short: as §1

SMILES | CC50 (HEK-293T) [nM] | Ki (Protease [1]) [nM] | EC50 [2] [nM] | CC50 (TZM) [nM] | Ki (Protease [3]) [nM] | selectivity ratio (in vitro) | Ki [4] [nM] | Ki [5] [nM] | Ki [6] [nM] | EC50 [7] [nM] | EC50 [8] [nM] | EC50 [9] [nM] | EC50 [10] [nM] | EC50 [11] [nM] | EC50 [12] [nM] | EC50 [13] [nM] | EC50 [14] [nM]
CCOP(=O)(COc1ccc(C[C@H](NC(=O)O[C@H]2CO[C@H]3OCC[C@H]32)[C@H](O)CN(CC(C)C)S(=O)(=O)c2ccc(OC)cc2)cc1)OCC | 50000 | < 0.005 | 11.8 | > 100000 | < 0.005 | 4.24 | 0.56 | 2.1 | 3.6 | – | – | – | – | – | – | – | –
CC(C)CN(C[C@@H](O)[C@H](Cc1ccccc1)NC(=O)O[C@H]1CO[C@H]2OCC[C@H]21)S(=O)(=O)c1ccc(N)cc1 | – | – | 7.73 | – | – | – | – | – | – | 8 | 1460 | 1870 | > 100000 | 12900 | 56 | 15800 | –
CCOP(=O)(COc1ccc(C[C@H](NC(=O)O[C@H]2CO[C@H]3OCC[C@H]32)[C@H](O)CN(CC(CC)CC)S(=O)(=O)c2ccc3ncsc3c2)cc1)OCC | 22000 | < 0.005 | 10.7 | 43000 | < 0.005 | 2.06 | 0.25 | 0.24 | 3.2 | – | – | – | – | – | – | – | –
CCOP(=O)(COc1ccc(C[C@H](NC(=O)O[C@H]2CO[C@H]3OCC[C@H]32)[C@H](O)CN(C[C@@H](C)CC)S(=O)(=O)c2ccc(N)cc2)cc1)OCC | 92000 | < 0.005 | 22.9 | > 100000 | < 0.005 | 4.02 | 13.3 | 146 | 259 | – | – | – | – | – | – | – | –
CCOP(=O)(COc1ccc(C[C@H](NC(=O)O[C@H]2CO[C@H]3OCC[C@H]32)[C@H](O)CN(CC(CC)CC)S(=O)(=O)c2ccc3c(c2)OCO3)cc1)OCC | 21000 | < 0.005 | 3.11 | > 100000 | < 0.005 | – | 0.37 | 1.6 | 6.9 | 3 | – | – | – | – | < 10 | – | –
CCC(CC)CN(C[C@@H](O)[C@H](Cc1ccccc1)NC(=O)O[C@H]1CO[C@H]2OCC[C@H]21)S(=O)(=O)c1ccc2c(c1)OCO2 | – | – | – | – | – | – | – | – | – | 6 | – | 6440 | 780 | > 100000 | – | 5770 | –
CCOP(=O)(COc1ccc(C[C@H](NC(=O)O[C@H]2CO[C@H]3OCC[C@H]32)[C@H](O)CN(CC(C)C)S(=O)(=O)c2ccc3ncsc3c2)cc1)OCC | 45000 | < 0.005 | 10.4 | > 100000 | < 0.005 | 4.33 | 0.93 | 1.9 | 15 | – | – | – | – | – | – | – | –
CCOP(=O)(COc1ccc(C[C@H](NC(=O)O[C@H]2CO[C@H]3OCC[C@H]32)[C@H](O)CN(C[C@@H](C)CC)S(=O)(=O)c2ccc3ncsc3c2)cc1)OCC | 23000 | < 0.005 | 9.93 | 53000 | < 0.005 | 2.32 | 1.8 | 1.2 | 9.03 | – | – | – | – | – | – | – | –
CCOP(=O)(COc1ccc(C[C@H](NC(=O)O[C@H]2CO[C@H]3OCC[C@H]32)[C@H](O)CN(C[C@@H](C)CC)S(=O)(=O)c2ccc(OC)cc2)cc1)OCC | 33000 | < 0.005 | 9.56 | 78000 | < 0.005 | 3.45 | 0.78 | 3.7 | 10.5 | – | – | – | – | – | – | – | –
CCOP(=O)(COc1ccc(C[C@H](NC(=O)O[C@H]2CO[C@H]3OCC[C@H]32)[C@H](O)CN(CC(CC)CC)S(=O)(=O)c2ccc(CO)cc2)cc1)OCC | 69000 | < 0.005 | 17 | > 100000 | < 0.005 | 4.06 | 2.2 | 32.1 | 81.2 | – | – | – | – | – | – | – | –
CCOP(=O)(COc1ccc(C[C@H](NC(=O)O[C@H]2CO[C@H]3OCC[C@H]32)[C@H](O)CN(CC(CC)CC)S(=O)(=O)c2ccc(N)cc2)cc1)OCC | 44000 | < 0.005 | 16 | 96000 | < 0.005 | 2.75 | 4.71 | 51.6 | 106 | – | – | – | – | – | – | – | –
CCOP(=O)(COc1ccc(C[C@H](NC(=O)O[C@H]2CO[C@H]3OCC[C@H]32)[C@H](O)CN(CC(CC)CC)S(=O)(=O)c2ccc(OC)cc2)cc1)OCC | 22000 | < 0.005 | 5.15 | 59000 | < 0.005 | – | 0.77 | 1.26 | 2.2 | 5 | 85 | – | – | – | < 10 | – | 38
CCOP(=O)(COc1ccc(C[C@H](NC(=O)O[C@H]2CO[C@H]3OCC[C@H]32)[C@H](O)CN(C[C@@H](C)CC)S(=O)(=O)c2ccc3c(c2)OCO3)cc1)OCC | 31000 | < 0.005 | – | > 100000 | < 0.005 | – | – | – | – | – | – | – | – | – | – | – | –
CCOP(=O)(COc1ccc(C[C@H](NC(=O)O[C@H]2CO[C@H]3OCC[C@H]32)[C@H](O)CN(CC(C)C)S(=O)(=O)c2ccc3c(c2)OCO3)cc1)OCC | 68000 | < 0.005 | 5.67 | > 100000 | < 0.005 | 12 | 2.2 | 4.5 | 63.5 | – | – | – | – | – | – | – | –

— ChEMBL document CHEMBL5620363, “HIV-1 protease inhibitors with a P1 phosphonate modification maintain potency against drug-resistant variants by increased interactions with flap residues” (Eur J Med Chem, 2023)
